Test results published in paper PMC3137751 (Biochemistry, 2010).
Residue numbers refer to the chain shown, from its start. In names and notes the source's numbering stands.

B1: IDH1/IDH2 (Saccharomyces cerevisiae S288C) (protein)
chain 1: ATAAQAERTLPKKYGGRFTVTLIPGDGVGKEITDSVRTIFEAENIPIDWETINIKQTDHKEGVYEAVESLKRNKIGLKGLWHTPADQTGHGSLNVALRKQLDIYANVALFKSLKGVKTRIPDIDLIVIRENTEGEFSGLEHESVPGVVESLKVMTRPKTERIARFAFDFAKKYNRKSVTAVHKANIMKLGDGLFRNIITEIGQKEYPDIDVSSIIVDNASMQAVAKPHQFDVLVTPSMYGTILGNIGAALIGGPGLVAGANFGRDYAVFEPGSRHVGLDIKGQNVANPTAMILSSTLMLNHLGLNEYATRISKAVHETIAEGKHTTRDIGGSSSTTDFTNEIINKLSTM
chain 2: ATVKQPSIGRYTGKPNPSTGKYTVSFIEGDGIGPEISKSVKKIFSAANVPIEWESCDVSPIFVNGLTTIPDPAVQSITKNLVALKGPLATPIGKGHRSLNLTLRKTFGLFANVRPAKSIEGFKTTYENVDLVLIRENTEGEYSGIEHIVCPGVVQSIKLITRDASERVIRYAFEYARAIGRPRVIVVHKSTIQRLADGLFVNVAKELSKEYPDLTLETELIDNSVLKVVTNPSAYTDAVSVCPNLYGDILSDLNSGLSAGSLGLTPSANIGHKISIFEAVHGSAPDIAGQDKANPTALLLSSVMMLNHMGLTNHADQIQNAVLSTIASGPENRTGDLAGTATTSSFTEAVIKRL
B2: ^-5IDH1^D168K/IDH2 (Saccharomyces cerevisiae S288C; D179K) (protein)
chain 1: AERTLPKKYGGRFTVTLIPGDGVGKEITDSVRTIFEAENIPIDWETINIKQTDHKEGVYEAVESLKRNKIGLKGLWHTPADQTGHGSLNVALRKQLDIYANVALFKSLKGVKTRIPDIDLIVIRENTEGEFSGLEHESVPGVVESLKVMTRPKTERIARFAFKFAKKYNRKSVTAVHKANIMKLGDGLFRNIITEIGQKEYPDIDVSSIIVDNASMQAVAKPHQFDVLVTPSMYGTILGNIGAALIGGPGLVAGANFGRDYAVFEPGSRHVGLDIKGQNVANPTAMILSSTLMLNHLGLNEYATRISKAVHETIAEGKHTTRDIGGSSSTTDFTNEIINKLSTM
chain 2: B1 chain 2
B3: truncated ^-5IDH1/IDH2 enzyme (complex, yeast)
chain 1: B2 chain 1 with K163D
chain 2: B1 chain 2
B4: ^-5IDH1^G15D/IDH2: truncated -5 IDH1 with G15D replacement plus IDH2; tetrameric (protein)
chain 1: B2 chain 1 with G10D, K163D
chain 2: B1 chain 2
modifications: left off: histidine tag, C-terminal, kept
B5: ^-5IDH1^D168K/IDH2: truncated -5 IDH1 with D168K replacement plus IDH2; tetrameric (protein)
chain 1: B2 chain 1
chain 2: B1 chain 2
modifications: left off: histidine tag, C-terminal, kept
B6: ^-5IDH1^D168A/IDH2 enzyme (complex, yeast)
chain 1: B2 chain 1 with K163A
chain 2: B1 chain 2
B7: wild-type IDH1/IDH2 enzyme (yeast NAD+-specific isocitrate dehydrogenase) (complex)
chain 1: B1 chain 1
chain 2: B1 chain 2
B8: ^-5IDH1^G15A/IDH2 enzyme (complex, yeast)
chain 1: B2 chain 1 with G10A, K163D
chain 2: B1 chain 2
B9: IDH1^G15D/IDH2 enzyme (complex, yeast)
chain 1: B1 chain 1 with G15D
chain 2: B1 chain 2
B10: ^-5IDH1^G15D/IDH2 enzyme (complex, yeast)
chain 1: B2 chain 1 with G10D, K163D
chain 2: B1 chain 2
B11: ^-5IDH1/IDH2: IDH with five residues truncated from the amino terminus of IDH1; octameric (protein)
chain 1: B2 chain 1 with K163D
chain 2: B1 chain 2
modifications: left off: histidine tag, C-terminal, kept
B12: IDH1^G15D/IDH2: full-length IDH1 with G15D substitution plus IDH2; stable tetramer (protein)
chain 1: B1 chain 1 with G15D
chain 2: B1 chain 2
modifications: left off: histidine tag, C-terminal, kept

Key:
[1] = substrate: O=C(O)C[C@H](C(=O)O)[C@@H](O)C(=O)O; experiment: Apparent S0.5 for isocitrate; type: biochemical; conditions: pH 7.4; 24.0 °C
SEC = target: the molecule itself; experiment: SEC
[2] = tested on: Yeast NAD+-specific isocitrate dehydrogenase (IDH); experiment: Kinetic analyses: isocitrate saturation velocity curves of purified IDH enzymes; type: biochemical; conditions: for Hill coef. with respect to isocitrate, − AMP: absence of AMP; for Vmax (apparent), + AMP: isocitrate velocity saturation curve; for Vmax (apparent), + AMP / Hill coef. with respect to isocitrate, + AMP: presence of 100 μM AMP
In short: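 His-tagged IDH purified by Ni2+-NTA, stored at −20 °C in elution buffer with 20% glycerol, quantified by A280. Assays at 24 °C used 40 mM Tris-HCl pH 7.4, 4 mM MgCl2 and 0.5 mM NAD+. D-isocitrate was varied 0–5 mM, with or without 100 μM AMP, and NADH formation was followed. Apparent S0.5 and Hill coefficients came from saturation curves, Vmax as maximum velocity per mg, over two independent experiments.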

AUC [3] = target: the molecule itself; experiment: AUC
AUC [4] = target: the molecule itself; experiment: AUC; remark: listed apart in the source

Molecule | K0.5 [1] | Hill coef. with respect to isocitrate, − AMP [2] | Vmax (apparent), + AMP [2] | Hill coef. with respect to isocitrate, + AMP [2] | other results
B1 | 0.53/0.10 (±0.10/0) mM |  |  |  | 
B2 | 0.61/0.13 (±0.13/0.04) mM |  |  |  | 
B3 | 0.52/0.11 (±0.04/0.01) mM |  |  |  | stoichiometry N (SEC): 8
B4 |  | 2.2 | 15.4 units/mg | 2.0 | reduction in apparent Vmax relative to ^-5IDH1/IDH2 [2]: ~ 50%
B5 |  | 2.2 | 15.3 units/mg | 2.0 | reduction in apparent Vmax relative to ^-5IDH1/IDH2 [2]: ~ 50%
B6 |  |  |  |  | stoichiometry N (AUC [3]): 8
B7 |  |  |  |  | stoichiometry N (AUC [3]): 8
B8 |  |  |  |  | stoichiometry N (AUC [4]): > 4
B9 | 0.60/0.13 (±0.13/0.01) mM |  |  |  | stoichiometry N (AUC [4]): 4
B10 | 0.64/0.14 (±0.03/0.04) mM |  |  |  | stoichiometry N (SEC): 4
B11 |  | 3.1 | 30.3 units/mg | 3.5 | 
B12 |  | 2.3 | 21.9 units/mg | 2.0 | reduction in apparent Vmax relative to IDH1/IDH2 (wild-type) ([2]; relative to IDH1/IDH2): ~ 38%
